According to ChEMBL document CHEMBL1147088, “Small molecule obatoclax (GX15-070) antagonizes MCL-1 and overcomes MCL-1-mediated resistance to apoptosis” (Proc Natl Acad Sci U S A, 2007):
Active and inactive are the calls of the source. The calls are words filed in the database; no cut-off is given here.

Columns and labels:
[1] = target: Apoptosis regulator Bcl-2 (Homo sapiens, UniProt P10415); test: Binding affinity to BCL2
KB [2] = test: Depletion of cytochrome c in mitochondria of human KB cells at 2.0 uM; type: functional, cell-based
Method in brief: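 Mitochondria isolated from KB cells were incubated 30 min at 37°C with DMSO or compound, then reisolated. Mitochondrial pellet and post-mitochondrial supernatant were analysed by SDS/PAGE and cytochrome c immunoblot, with actin and a control protein as loading controls.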

Eu-Myc [3] = test: Induction of apoptosis in mouse Eu-Myc cells overexpressing MCL1 assessed as inhibition of colony formation at 1 uM; type: functional, cell-based
Eu-Myc [4] = test: Induction of apoptosis in mouse Eu-Myc cells overexpressing BCL2 assessed as inhibition of colony formation at 1 uM; type: functional, cell-based
Eu-Myc [5] = test: Induction of apoptosis in mouse Eu-Myc cells overexpressing A1 assessed as inhibition of colony formation at 1 uM; type: functional, cell-based
KB [6] = test: Cytotoxicity against BCL2 overexpressing human KB cells transfected with MCL1 siRNA assessed as annexin 5 reactivity at 0.5 uM after 72 hrs by flow cytometry; type: functional
KB [7] = test: Cytotoxicity against BCL2 overexpressing human KB cells transfected with MCL1 siRNA assessed as propidium iodide uptake at 0.5 uM after 72 hrs by flow cytometry; type: functional
KB [8] = test: Cytotoxicity in human KB cells overexpressing BCL2 at 0.1 uM; type: functional, cell-based
KB [9] = test: Cytotoxicity in human KB cells overexpressing BCL2 at 0.5 uM; type: functional, cell-based
KB [10] = test: Cytotoxicity in human siRNA-mediated-MCL1-kncok down KB cells overexpressing BCL2 at 0.5 uM; type: functional, cell-based
KB [11] = test: Cytotoxicity against BCL2 overexpressing human KB cells transfected with luciferase siRNA assessed as propidium iodide uptake at 0.5 uM after 72 hrs by flow cytometry; type: functional
KB [12] = test: Cytotoxicity against BCL2 overexpressing human KB cells transfected with luciferase siRNA assessed as annexin 5 uptake at 0.5 uM after 72 hrs by flow cytometry; type: functional
[13] = Cytotoxicity against mouse B16-F1 cells transfected with MCL1 siRNA assessed as assessed as annexin 5 uptake at 100 nM after 24 hrs by flow cytometry; type: functional
[14] = Cytotoxicity against mouse B16-F1 cells transfected with luciferase siRNA assessed as assessed as annexin 5 uptake at 100 nM after 24 hrs by flow cytometry; type: functional

Sequence of Apoptosis regulator Bcl-2 (P10415 whole entry): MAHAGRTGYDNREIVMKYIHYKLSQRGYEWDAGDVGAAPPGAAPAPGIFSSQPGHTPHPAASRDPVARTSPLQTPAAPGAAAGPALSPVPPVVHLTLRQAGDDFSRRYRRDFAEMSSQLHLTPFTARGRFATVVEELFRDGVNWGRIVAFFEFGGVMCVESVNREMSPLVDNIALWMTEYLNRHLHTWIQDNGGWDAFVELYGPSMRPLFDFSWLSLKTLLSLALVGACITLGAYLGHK

## O=C(O[C@H]1Cc2c(O)cc(O)cc2OC1c1cc(O)c(=O)c2c(O)c(O)cc([C@H]3Oc4cc(O)cc(O)c4C[C@H]3O)c2c1)c1cc(O)c(O)c(O)c1 (some centres not stated)
[1]
  Ki: 1230 nM

## COC(=O)NC(CCSC)C(=O)Oc1ccc(Nc2nc3c(s2)C(=O)c2ccccc2C3=O)cc1 (configuration not stated)
[1]
  Ki: 1290 nM

## CC[C@H](C)[C@H](NC(=O)[C@H](CC(N)=O)NC(=O)[C@H](CCCNC(=N)N)NC(=O)[C@@H](NC(=O)[C@@H](NC(=O)[C@H](CC(=O)O)NC(=O)[C@@H](N)CCC(=O)O)[C@@H](C)CC)[C@@H](C)CC)C(=O)N[C@@H](C)C(=O)N[C@@H](CCCNC(=N)N)C(=O)N[C@@H](Cc1cnc[nH]1)C(=O)N[C@@H](CC(C)C)C(=O)N[C@@H](C)C(=O)N[C@@H](CCC(N)=O)C(=O)N[C@H](C(=O)NCC(=O)N[C@@H](CC(=O)O)C(=O)N[C@@H](CO)C(=O)N[C@@H](CCSC)C(=O)N[C@@H](CC(=O)O)C(=O)N[C@@H](CCCNC(=N)N)C(=O)O)C(C)C
KB [2]
  Activity: Active

## Oc1cc(O)c2c(c1)O[C@H](c1ccc(O)c(O)c1)[C@H](O)C2 [(-)-EPICATECHIN]
[1]
  Ki: > 100000 nM

## CN(C)CC[C@H](CSc1ccccc1)Nc1ccc(S(=O)(=O)NC(=O)c2ccc(N3CCN(Cc4ccccc4-c4ccc(Cl)cc4)CC3)cc2)cc1[N+](=O)[O-] [ABT 737]
Eu-Myc [3]
  Activity: inactive
Eu-Myc [4]
  Activity: Active
Eu-Myc [5]
  Activity: inactive
KB [6]
  Activity: 58%
KB [7]
  Activity: 72%
KB [8]
  Activity: inactive
KB [9]
  Activity: inactive
KB [10]
  Activity: Active
KB [11]
  Activity: 9%
KB [12]
  Activity: 8%

## CCCC[C@H]1C(=O)O[C@H](C)[C@H](NC(=O)c2cccc(NC=O)c2O)C(=O)O[C@@H](C)[C@@H]1OC(=O)CC(C)C [ANTIMYCIN A3]
[1]
  Ki: 832 nM

## CC(C)C[C@H](NC(=O)[C@H](Cc1ccccc1)NC(=O)c1cnccn1)B(O)O [BORTEZOMIB]
[13]
  Activity: 42%
[14]
  Activity: 14%
